Measurements from ChEMBL document CHEMBL1153564 (Antimicrob Agents Chemother, 2008).
≈ marks a conversion by molar mass, not a printed value. Calls of active or inactive are those of the source. The calls are words filed in the database; no cut-off is given here. Starred links: 1 amine or outer side, 2 acyl side, 3 side chain; linkers in the order of their positions; H or OH if unused. Positions of bridges follow the written chain, without caps; N, C: chain ends. Non-standard residues stand in square brackets, D forms with d. Residues, ends and D or L forms follow the SMILES beside them. *: point of attachment. pTerphenylCO(4''-OnC5H11) = CCCCCOc1ccc(-c2ccc(-c3ccc(C(=O)*)cc3)cc2)cc1; Orn(4R-OH,5R-OH) = O=C([C@H](C[C@@H](O)[C@@H](O)N[*:3])N[*:1])[*:2]; hTyr(3S-OH,4S-OH) = N[C@H](C(=O)O)[C@H](O)[C@@H](O)c1ccc(O)cc1; Pro(3S-OH,4S-Me) = C[C@H]1CN[C@H](C(=O)O)[C@H]1O; Hyp = O=C(O)[C@@H]1C[C@@H](O)CN1

What was measured:
Nakaseomyces glabratus [1] = test: Antifungal activity against Candida glabrata 513 infected in neutropenic ICR/Swiss mouse candidiasis model assessed as dose required for 1-log10 reduction in […] per kidney administered intraperitoneally every 24 hrs up to 4 days measured per 24 hrs; type: functional
How it was run: (§1)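 Neutropenic mouse disseminated candidiasis, with i.p. therapy starting 2 h after i.v. infection. Five total doses of 0.078–20 mg/kg/24 h were given q24h for 4 days, three mice per dose. Kidney CFU were counted at the end and compared with untreated controls. The dose giving a 1 log10 CFU/kidney reduction was derived from the sigmoid Hill dose–effect model.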

Nakaseomyces glabratus [2] = test: Antifungal activity against Candida glabrata 570 infected in neutropenic ICR/Swiss mouse candidiasis model assessed as fungal count per kidney administered 2 hrs postinfection measured up to 48 hrs; type: functional
How it was run: (§2)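 Female ICR/Swiss mice (23–27 g) made neutropenic with cyclophosphamide s.c. (150 mg/kg day −4, 100 mg/kg day −1, 100 mg/kg day +2). Infected by tail vein with 0.1 ml inoculum (~6.1 log10 CFU/ml). Kidneys of untreated mice were homogenised and plated on SDA for 24 h at 35°C. Growth over 48 h is given as log10 CFU/kidney.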

Candida albicans [3] = test: Antifungal activity against Candida albicans K-1 infected in neutropenic ICR/Swiss mouse candidiasis model assessed as […] burden per kidney administered intraperitoneally every 16 hrs up to 4 days measured per 96 hrs; type: functional; settings: K-1, Kidney, ip
How it was run: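 Neutropenic mice were infected iv with C. albicans K-1 2 h before therapy. Total doses of 1.25, 5, 20, 80 and 320 mg/kg/96 h were split into 1, 2, 4 or 6 ip doses (q96h, q48h, q24h, q16h), three mice per regimen. Effect is the log10 CFU/kidney relative to untreated controls at 96 h. Static and 1-log doses were taken from a Hill model fit.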

Nakaseomyces glabratus [4] = test: Antifungal activity against Candida glabrata 5592 infected in neutropenic ICR/Swiss mouse candidiasis model assessed as dose required for 1-log10 reduction in […] per kidney administered intraperitoneally every 24 hrs up to 4 days measured per 24 hrs; type: functional; how it was run: as §1
Candida albicans [5] = test: Antifungal activity against Candida albicans 98-17 infected in neutropenic ICR/Swiss mouse candidiasis model assessed as fungal count per kidney administered 2 hrs postinfection measured up to 48 hrs; type: functional
How it was run: (§3)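 Untreated neutropenic mice infected via the tail vein (inoculum about 6.1 log10 CFU/ml, 0.1 ml). Growth is the rise in kidney CFU over 48 h. Kidneys were homogenised, serially diluted 1:10 and plated on SDA for 24 h at 35°C. Mean of three mice.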

Nakaseomyces glabratus [6] = test: Antifungal activity against Candida glabrata 35315 infected in neutropenic ICR/Swiss mouse candidiasis model assessed as fungal count per kidney administered 2 hrs postinfection measured up to 48 hrs; type: functional; how it was run: as §2
Nakaseomyces glabratus [7] = test: Antifungal activity against Candida glabrata 37661 infected in neutropenic ICR/Swiss mouse candidiasis model assessed as fungal count per kidney administered 2 hrs postinfection measured up to 48 hrs; type: functional; how it was run: as §2
Nakaseomyces glabratus [8] = test: Antifungal activity against Candida glabrata 570 assessed as complete growth inhibition after 24 hrs by CLSI end point method; type: functional; settings: Nakaseomyces glabratus, 570, 24 h
How it was run: (§4)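 Two end points were read against the drug-free control well: partial growth inhibition (the CLSI end point) and complete inhibition. Run in duplicate on four separate occasions; the value is the mean. Drug stock was made in DMSO and diluted in 0.9% NaCl.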

Nakaseomyces glabratus [9] = test: Antifungal activity against Candida glabrata 5376 infected in neutropenic ICR/Swiss mouse candidiasis model assessed as prolongation of fungal growth suppression at 1.25 mg/kg, ip administered 2 hrs postinfection as single dose by time-kill assay; type: functional; settings: route intraperitoneal
How it was run: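 Single ip dose of 1.25, 5 or 20 mg/kg given 2 h after iv infection of neutropenic mice. Groups of 3 treated and 3 control mice sampled at 1–24 h intervals over 96 h. Kidney homogenates plated on SDA, 24 h at 35°C. PAFE = time for treated burden to rise 1 log10 CFU/kidney after serum level fell below MIC, minus the same time in controls.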

Candida albicans [10] = test: Antifungal activity against Candida albicans 98-210 infected in neutropenic ICR/Swiss mouse candidiasis model assessed as fungal count per kidney administered 2 hrs postinfection measured up to 48 hrs; type: functional; how it was run: as §3
[11] = Steady state AUC in human at 100 mg/day; type: ADME, organism-based; settings: in vivo
Candida tropicalis = test: Antifungal activity against Candida tropicalis 98-234 infected in neutropenic ICR/Swiss mouse candidiasis model assessed as dose required to maintain […] of 3.81 +/- 0.33 log10CFU per kidney administered intraperitoneally every 24 hrs up to 4 days measured per 24 hrs; type: functional
Candida albicans [12] = test: Antifungal activity against Candida albicans 98-210 assessed as partial growth inhibition after 24 hrs by CLSI end point method; type: functional; settings: 98-210, 24 h
How it was run: (§5)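 CLSI M27-A2 broth dilution. Two end points read against the drug-free control well: partial inhibition (CLSI end point) and complete inhibition. Run in duplicate on four separate occasions; value is the mean. Drug stock in DMSO, diluted in 0.9% NaCl.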

[13] = Protein binding in Candida albicans K-1 infected neutropenic ICR/Swiss mouse serum after 30 mins by arithmetic dilution method; type: ADME, organism-based; settings: read-out: PB (converted)
Nakaseomyces glabratus [14] = test: Antifungal activity against Candida glabrata 33609 assessed as partial growth inhibition after 24 hrs by CLSI end point method; type: functional; settings: Nakaseomyces glabratus, 33609, 24 h; how it was run: as §5
Nakaseomyces glabratus [15] = test: Antifungal activity against Candida glabrata 34341 assessed as complete growth inhibition after 24 hrs by CLSI end point method; type: functional; settings: Nakaseomyces glabratus, 34341, 24 h; how it was run: as §4
Candida albicans [16] = test: Antifungal activity against Candida albicans K-1 assessed as partial growth inhibition after 24 hrs by CLSI end point method; type: functional; settings: K-1, 24 h; how it was run: as §5
Nakaseomyces glabratus [17] = test: Antifungal activity against Candida glabrata 37661 assessed as complete growth inhibition after 24 hrs by CLSI end point method; type: functional; settings: Nakaseomyces glabratus, 37661, 24 h; how it was run: as §4
Nakaseomyces glabratus [18] = test: Antifungal activity against Candida glabrata 5376 infected in neutropenic ICR/Swiss mouse candidiasis model assessed as suppression of fungal regrowth at 5 mg/kg, ip administered 2 hrs postinfection as single dose by time-kill assay; type: functional, organism-based; design: dose 5 mg/kg
How it was run: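 Neutropenic mice were infected i.v. and 2 h later given a single i.p. dose (1.25, 5 or 20 mg/kg). Groups of three treated and three control mice were killed at intervals over 96 h, and kidney CFU were counted on SDA (limit 100 CFU/ml). The post-antifungal effect is t − c: the time for a 1 log10 CFU/kidney increase once serum levels fall below the MIC in treated mice, minus the same time in controls.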

Nakaseomyces glabratus [19] = test: Antifungal activity against Candida glabrata 5592 assessed as complete growth inhibition after 24 hrs by CLSI end point method; type: functional; settings: Nakaseomyces glabratus, 5592, 24 h; how it was run: as §4
Candida albicans [20] = test: Antifungal activity against Candida albicans K-1 infected in neutropenic ICR/Swiss mouse candidiasis model assessed as prolongation of fungal growth suppression at 5 mg/kg, ip administered 2 hrs postinfection as single dose by time-kill assay; type: functional; settings: route intraperitoneal
How it was run: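 Single ip dose (20, 5 or 1.25 mg/kg) given 2 h after iv infection of neutropenic mice with K-1. Three treated and three control mice were sampled at intervals over 96 h for kidney CFU. PAFE is the time for treated burden to rise 1 log10 after serum levels fall below MIC, minus the same time in controls. Free drug was taken as 1%.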

Nakaseomyces glabratus [21] = test: Antifungal activity against Candida glabrata 35315 assessed as complete growth inhibition after 24 hrs by CLSI end point method; type: functional; settings: Nakaseomyces glabratus, 35315, 24 h; how it was run: as §4

## CCCCCOc1ccc(-c2ccc(-c3ccc(C(=O)N[C@H]4C[C@@H](O)[C@@H](O)NC(=O)[C@@H]5[C@@H](O)[C@@H](C)CN5C(=O)[C@H]([C@@H](C)O)NC(=O)[C@H]([C@H](O)[C@@H](O)c5ccc(O)cc5)NC(=O)[C@@H]5C[C@@H](O)CN5C(=O)[C@H]([C@@H](C)O)NC4=O)cc3)cc2)cc1 [ANIDULAFUNGIN] ({pTerphenylCO(4''-OnC5H11)}-[Orn(4R-OH,5R-OH)]T[Hyp][hTyr(3S-OH,4S-OH)]T[Pro(3S-OH,4S-Me)]; lactam 1-C)
Nakaseomyces glabratus [1]
  Activity: 4.13 mg/kg
Nakaseomyces glabratus [2]
  log10cfu: 2.45
Candida albicans [3]
  ED50: 8.74 mg/kg
Nakaseomyces glabratus [4]
  Activity: 11.8 mg/kg
Candida albicans [5]
  log10cfu: 4.3
Nakaseomyces glabratus [6]
  log10cfu: 0.97
Nakaseomyces glabratus [7]
  log10cfu: 0.96
Nakaseomyces glabratus [8]
  MIC: 0.12 µg/mL (≈ 0.105 µM)
Nakaseomyces glabratus [9]
  Activity: 19 h
Candida albicans [10]
  log10cfu: 3.5
[11]
  AUC: 112 µg·h/mL
Candida tropicalis
  Activity: 3.81 mg/kg
Candida albicans [12]
  MIC: 0.015 µg/mL (≈ 0.0132 µM)
[13]
  fraction unbound at 0.5 h: 0.2
Nakaseomyces glabratus [14]
  MIC: 0.03 µg/mL (≈ 0.0263 µM)
Nakaseomyces glabratus [15]
  MIC: 1 µg/mL (≈ 0.877 µM)
Candida albicans [16]
  MIC: 0.015 µg/mL (≈ 0.0132 µM)
Nakaseomyces glabratus [17]
  MIC: 2 µg/mL (≈ 1.75 µM)
Nakaseomyces glabratus [18]
  Activity: Active
Nakaseomyces glabratus [19]
  MIC: 0.12 µg/mL (≈ 0.105 µM)
Candida albicans [20]
  Activity: >96 h
Nakaseomyces glabratus [21]
  MIC: 1 µg/mL (≈ 0.877 µM)
